From paper PMC3744103 (Molecular cancer therapeutics, 2013)
“And” between values parts separate entries of the source, which are not always exact repeats. Equal entries are not always repeated.

Key:
UMUC3 cells [1] = test: Cell viability, ATPase activity assay; assay type: cell-based, human
How it was run: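 Cells exposed for 48 h to varying concentrations of test compound, with 0.1% DMSO as vehicle control. Viability read by an ATPase-based assay in three independent experiments. UMUC3 kept in DMEM with 10% FBS at 37 °C and 5% CO2. IC50 given with n=3.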

RT4 cells = test: Cell viability, ATPase activity assay; assay type: cell-based, human; details: read-out: IC50, cell viability; RT4, ISO 5–60 μM, 48 h, n=3
Cl41 cells = test: Cell viability, ATPase activity assay; assay type: cell-based, mouse; details: normal Cl41 cells, ISO 5–60 μM, 48 h
UMUC3 cells [2] = test: Cell morphology observation; assay type: cell-based, human; details: UMUC3, 20 μM ISO, 24 hours
UMUC3 cells [3] = test: Cell cycle and apoptosis analysis by flow cytometry; assay type: cell-based, human; details: UMUC3, 5 μM ISO; for cells in G0/G1 (growth arrest): control 47.58%
UMUC3 cells [4] = test: Anchorage-independent growth assay; assay type: cell-based, human; details: UMUC3 in soft agar, concentration-dependent, as low as 5 μM, P<0.01
How it was run: (§1)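 UMUC3 cells (DMEM, 10% FBS; stable GFP or GFP-Cyclin D1 transfectants made by co-transfection with pSuper vector) were seeded at 1×10^4 per well in 0.33% soft agar in 10% FBS BME, with or without test compound, over a 0.5% agar bottom layer. Vehicle was 0.1% DMSO. Cultures were kept at 37°C, 5% CO2 for 21 days. Colonies over 32 cells were counted by microscope as colonies per 10,000 seeded cells (mean±SD, 3 experiments).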

[5] = ISO pharmacokinetics in mouse serum, LC/MS/MS; assay type: in vivo, mice; details: for Caverage ± SD, serum ISO concentration: mouse serum, 150 mg/kg gastric gavage, n=3
How it was run: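 Male […] mice (20–25 g, 30 total) received 150 mg/kg by gastric gavage; three were killed per time point from 0.033 to 4 h. Serum (centrifuged 4000 rpm, 30 min; stored −20 °C) extracted with methanol, filtered 0.45 μm and run on LC/MS/MS: negative ESI, MRM, m/z 257.0/241.1, naringenin 271.1/151.1. Parameters derived by non-compartmental analysis.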

[6] = tested on: Cyclin D1 protein expression in UMUC3 cells; test: Western blotting of Cyclin D1 and cell cycle regulators; assay type: cell-based, human
[7] = tested on: Cyclin D1 protein expression in RT112 cells; test: Western blotting of Cyclin D1; assay type: cell-based, human
[8] = tested on: Cyclin D1 protein expression in RT4 cells; test: Western blotting of Cyclin D1; assay type: cell-based, human; details: low grade RT4 cell line, 24h
[9] = tested on: Cyclin D1 protein expression in Cl41 cells; test: Western blotting of Cyclin D1; assay type: cell-based, mouse; details: normal Cl41 cell line, 24h
[10] = tested on: cyclin d1 mRNA in UMUC3 cells; test: Semiquantitative RT-PCR; assay type: cell-based, human; details: UMUC3, concentration- and time-dependent (24 h; 5 μM time course)
How it was run: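 UMUC3 cells treated with test compound at the indicated concentrations for 24 h, or at 5 μM for the indicated times. Total RNA isolated with TRIzol and reverse transcribed. Cyclin D1 mRNA measured by semiquantitative RT-PCR against GAPDH, with products run on 2% agarose and stained with ethidium bromide.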

[11] = tested on: Cyclin D1 promoter transcriptional activity in UMUC3 cells; test: Cyclin D1 promoter-driven luciferase reporter assay; assay type: cell-based, human; details: ISO 5μM
How it was run: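 UMUC3 cells stably carrying a Cyclin D1 promoter-luciferase reporter were seeded at 1×10^4 per well and treated with 5 μM test compound at 80–90% confluence for the indicated times. Luciferase activity read on a microplate luminometer.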

[12] = tested on: SP1-dependent transcriptional activity in UMUC3 cells; test: SP1 luciferase reporter assay; assay type: cell-based, human; details: UMUC3 stable reporter, ISO 5μM, P<0.01
How it was run: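 A reporter with three consensus SP1 sites was stably co-transfected with pRL-TK and pSuper into UMUC3 cells. Cells were seeded at 1×10^4 per well and, at 80–90% confluence, exposed to 5 μM test compound for various times. Lysis buffer was Tris-phosphate pH 7.8 with EDTA, Triton X-100 and glycerol. Dual-luciferase read-out gave relative SP1 activity (means±SE, three independent experiments).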

[13] = tested on: SP1 protein expression in UMUC3 cells; test: Western blotting of cytoplasmic and nuclear extracts for transcription factors; assay type: cell-based, human; details: UMUC3, 5 μM ISO, 12 h
How it was run: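 UMUC3 cells in 10-cm dishes were treated with 0.1% DMSO or 5 μM test compound for 12 h. Cytoplasmic and nuclear fractions were prepared with a nuclear/cytosol fractionation kit and stored at −80°C. Immunoblots used an AP-conjugated secondary with ECF detection and GAPDH as loading control. Nuclear SP1 was quantified by scanning relative to C-Jun (n=3).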

[14] = tested on: SP1 binding to Cyclin D1 promoter in UMUC3 cells; test: ChIP assay; assay type: cell-based, human; details: UMUC3, ISO 5 μM, 12 hours
How it was run: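 Chromatin immunoprecipitation (EZ-ChIP kit) on UMUC3 cells left untreated or given 5 μM test compound for 12 h. Precipitated DNA amplified by PCR with primers covering the SP1-binding region −92 to +27 of the human Cyclin D1 promoter.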

UMUC3(GFP) cells = test: Cell cycle analysis by flow cytometry in stable transfectant; assay type: cell-based, human; details: ISO 24 h, control 62.74%
[15] = tested on: UMUC3(GFP-Cyclin D1) cells; test: as above; assay type: cell-based, human; details: ISO 24 h, control 51.01%
[16] = tested on: UMUC3 (GFP) and UMUC3 (GFP-Cyclin D1) cells; test: Anchorage-independent growth in soft agar, stable transfectants; assay type: cell-based, human; details: UMUC3 (GFP) vs UMUC3 (GFP-Cyclin D1) in soft agar
How it was run: as §1

[17] = tested on: endogenous Cyclin D1 and exogenous GFP-Cyclin D1 in UMUC3 transfectants; test: Western blotting in stable transfectants; assay type: cell-based, human; details: ISO 24 h
How it was run: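 UMUC3 cells stably transfected with GFP or GFP-Cyclin D1 constructs were treated with test compound for 24 h. Cells were lysed in 10 mM Tris-HCl (pH 7.4), 1% SDS, 1 mM Na3VO4, and protein was quantified by DC assay. Blots were probed with primary antibodies and an AP-conjugated secondary, with ECF detection.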

[18] = tested on: human bladder cancer cells; details: cited from earlier work
[19] = tested on: bovine aortic smooth muscle cells (BASMCs); details: cited from earlier work
cardiac hypertrophy = details: by anti-oxidative activity; cited from earlier work
[20] = mice, 150 mg/kg oral, non-compartmental model

COc1cc(/C=C/c2cc(O)cc(O)c2)ccc1O [ISO, Isorhapontigenin]
cell proliferation (UMUC3 cells [1]; UMUC3, 5 μM ISO): inhibition of cell proliferation | IC50 (UMUC3 cells [1]; read-out: IC50, cell viability, UMUC3, ISO 5–60 μM, 48 h, n=3): 22.4 ± 3.3 µM | IC50 (RT4 cells): 38.6 ± 2.9 µM | cell viability (Cl41 cells): no obvious reduction of cell viability | morphologic changes (UMUC3 cells [2]): shrinkage, rounding, detachment and membrane blebbing | apoptotic cells (UMUC3 cells [3]): did not induce any increases of apoptotic cells | cells in G0/G1 (growth arrest) (UMUC3 cells [3]; 12h): 57.98% | cells in G0/G1 (growth arrest) (UMUC3 cells [3]; 24h): 62.62% | anchorage-independent growth (UMUC3 cells [4]): markedly inhibited anchorage-independent growth | AUC(0-t) [5, 20]: 6090 ± 2810 ng·h/mL | AUC(0-∞) [5, 20]: 6100 ± 2800 ng·h/mL | CLz/F, apparent clearance [5, 20]: 462 ± 172 mL/min/kg | MRT(0-t), mean residence time [5, 20]: 0.70 ± 0.20 h | t1/2z, terminal half-life ([5]; mice, 150 mg/kg oral, non-compartmental model, 150 mg/kg): 1.7 h and 1.72 ± 0.27 h | Caverage ± SD, serum ISO concentration ([5]; 0.033 h): 6800 ± 2100 ng/mL | Caverage ± SD, serum ISO concentration ([5]; 0.083 h): 10740 ± 3520 ng/mL | Caverage ± SD, serum ISO concentration ([5]; 0.170 h): 12350 ± 4790 ng/mL | Caverage ± SD, serum ISO concentration ([5]; 0.250 h): 9230 ± 4840 ng/mL | Caverage ± SD, serum ISO concentration ([5]; 0.500 h): 6220 ± 3600 ng/mL | Caverage ± SD, serum ISO concentration ([5]; 0.750 h): 830 ± 800 ng/mL | Caverage ± SD, serum ISO concentration ([5]; 1.000 h): 290 ± 240 ng/mL | Caverage ± SD, serum ISO concentration ([5]; 1.500 h): 280 ± 140 ng/mL | Caverage ± SD, serum ISO concentration ([5]; 2.000 h): 170 ± 120 ng/mL | Caverage ± SD, serum ISO concentration ([5]; 4.000 h): 30 ± 10 ng/mL | earliest time of significant reduction of Cyclin D1 expression ([6]; UMUC3, 5 μM ISO): 6 h | Cyclin B1 expression ([6]; UMUC3, 5 μM ISO, 24 h): slightly reduced | expression of Cyclin A, Cyclin E, Cyclin B1, CDK4, CDK6, P53, P27, P21 ([6]; UMUC3, different concentrations of ISO, 24 hours): did not show observable inhibition | Cyclin D1 protein expression ([6]; UMUC3, different concentrations of ISO, 24 hours, vs DMSO): concentration-dependent reduction of Cyclin D1 protein expression | earliest time of significant reduction of Cyclin D1 expression ([7]; RT112, 5 μM ISO): 6 h | Cyclin D1 expression ([7]; high grade RT112 cell line, 24h): markedly inhibition of Cyclin D1 expression | Cyclin D1 expression [8]: slight inhibition | Cyclin D1 expression [9]: marginal induction of Cyclin D1 | cyclin d1 mRNA [10]: marked reduction of cyclin d1 mRNA | Cyclin D1 transcription, SP1 mutant reporter ([11]; UMUC3/SP1mut-Cyclin D1-Luc transfectant): did not shown a significant inhibition of Cyclin D1 transcription | Cyclin D1 transcription, WT reporter ([11]; UMUC3/WT Cyclin D1-Luc transfectant): inhibited Cyclin D1 transcription | Cyclin D1 promoter transcriptional activity ([11]; UMUC3 stable reporter, time-dependent, P<0.01): marked inhibition of Cyclin D1 promoter transcriptional activity | SP1-dependent transcriptional activity [12]: dramatically inhibition of SP1-dependent transcriptional activity | SP1 protein expression [13]: only downregulated SP1 protein expression | expression, activation or nuclear translocation of C-FOS, P-C-JUN(ser 73), P-C-JUN(ser63), C-JUN, HSF-1, P-ATFII, P-NF-κB p65, NF-κB p65 [13]: did not show any observable inhibition | SP1 binding to Cyclin D1 promoter region −92~+27 [14]: this binding was impaired | cells in G0/G1 (growth arrest) (UMUC3(GFP) cells): 74.60% | cells in G0/G1 (growth arrest) [15]: 54.61% | inhibition of anchorage-independent growth [16]: reversed by ectopic expression of GFP-Cyclin D1 | endogenous Cyclin D1 vs exogenous GFP-Cyclin D1 protein expression [17]: only downregulated endogenous Cyclin D1 protein expression | apoptosis ([18]; UMUC3 and other invasive BC cells, 20μM): induced apoptosis | cytotoxic effect ([18]; human bladder cancer cell lines, concentration lower than 20 μM): do not show cytotoxic effect | anchorage-independent growth ([18]; human bladder cancer cells, 20~60 μM): significant inhibitory effect on anchorage-independent growth | oxLDL-induced proliferation and mitogenesis [19]: inhibitory effect | cardiac hypertrophy (cardiac hypertrophy): inhibits cardiac hypertrophy
